# Results gathered from unrelated publications.
# Compare with care: the assays were run in different laboratories.
# Target: Dual specificity protein kinase CLK2 (CLK2, Homo sapiens, UniProt P49760)
Compound,read-out,mode,method,concentration,quantity,value
Cn1cc(-c2cc(F)cc(N3CCn4c(cc5c4CCCC5)C3=O)c2CO)cc(Nc2ccc(N3CCN(C4COC4)CC3)cn2)c1=O,enzyme activity,inhibitor,,0.1 µM,inhibition,7%
COc1cc(Nc2ncc(F)c(Nc3ccc4c(n3)NC(=O)C(C)(C)O4)n2)cc(OC)c1OC,binding,,competition with immobilised ligand,10 µM,inhibition,84%
N#CC1(c2ccccn2)CCN(Cc2cc(C(=O)O)c(=O)n3ccccc23)CC1,cell-free assay,,competition with immobilised ligand,1 µM,remaining binding,100%
O=c1[nH]c2ccccc2n1C1CCN(Cc2ccc(-c3[nH]c4cc5ncnc5cc4nc3-c3ccccc3)cc2)CC1,cell-free assay,,,0.5 µM,remaining signal,114%
COc1ncccc1-c1cnn2ccc(N3CCN(C(=O)OC(C)C)CC3)nc12,binding,,competition with immobilised ligand,1 µM,remaining binding,100%
Nc1ncc(-c2nc(N3CCOCC3)nc(N3CCOCC3)n2)c(C(F)F)n1,binding,,competition with immobilised ligand,10 µM,remaining binding,41%
C#Cc1n[nH]c2c(-c3cn([C@@H](C)c4ccccn4)c(=O)[nH]c3=O)cc(F)cc12,enzyme activity,inhibitor,,0.1 µM,inhibition,7.4%
Cc1nn(C)cc1-c1nc2c(N3CCN(Cc4ccc(Cl)cc4)CC3)c(Cl)cnc2[nH]1,binding,,competition with immobilised ligand,1 µM,remaining binding,77%
Cn1cncc1[C@@](O)(COc1ccc(C#N)cc1-c1ccc(OC(F)(F)F)cc1)c1ccc(C#N)cc1,cell-free assay,,competition with immobilised ligand,1 µM,remaining binding,90%
Cn1cc(-c2cccc(N3CCc4c(sc5c4CC(C)(C)C5)C3=O)c2CO)cc(Nc2ccncn2)c1=O,enzyme activity,inhibitor,,1 µM,inhibition,4%
CC(C)(C)c1cc(C=C(C#N)C#N)cc(Br)c1O,enzyme activity,inhibitor,,0.5 µM,remaining activity,104%
